CCR6 antag: CCR6 receptor antagonists, primary screen, cell-based, CHO-K1, luminescence, beta-arrestin, uHTS; C-C chemokine receptor type 6 (Homo sapiens), P51684; CHO-K1 CCR6 PathHunter beta-arrestin, CCL20-stimulated; inhibition, % at 20 µM; hit rate 0.49% among 340,000; AID 493098, 2011;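 active means compounds whose inhibition of the agonist-driven luminescence signal at 20 µM reaches about 50%, limit read from the data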;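 further: cells stimulated with CCL20 at 14 nM final; plate controls were DMSO with CCL20 for no effect and DMSO without agonist for full effect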
CXCR6 inh: CXCR6 receptor inhibitors, primary screen, cell-based, beta-arrestin, luminescence, CHO-K1 PathHunter, 1536-well; inhibition, % at 20 µM; hit rate 0.36% among 360,000; C-X-C chemokine receptor type 6 (Homo sapiens), O00574; in the data active means inhibition above about 34%, passing the limit was not always enough;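 further: antagonist mode with CXCL16 agonist at 10 nM final; 0% = 10 nM CXCL16 with DMSO and 100% = unstimulated wells without agonist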
EBI2 block: EBI2 receptor antagonists, beta-arrestin recruitment, primary screen, cell-based, luminescence, 7a,25-OHC stimulation, uHTS | G-protein coupled receptor 183 (Homo sapiens), P32249 | 7a,25-OHC stimulated | inhibition, % at 5 µM | hit rate 0.81% among 360,000; in the data active means inhibition above about 38%;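 further: enzyme fragment complementation signal reports receptor beta-arrestin coupling in cells; 0% = agonist plus DMSO wells and 100% = wells without agonist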
APJ antag: antagonists of human apelin receptor APJ, primary screen, CHO-K1 cells, beta-arrestin complementation, luminescence. P35414. inhibition, % at 20 µM. hit rate 0.32% among 330,000. AID 2521, 2010;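 active means inhibition above about 40% at 20 µM, limit read from the data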;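 further: cells challenged with 10 nM apelin-13 agonist together with compound; plate controls were apelin-13 plus DMSO wells for no effect and DMSO wells lacking apelin-13 for full effect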
Target sequence (P35414 whole entry, looked up): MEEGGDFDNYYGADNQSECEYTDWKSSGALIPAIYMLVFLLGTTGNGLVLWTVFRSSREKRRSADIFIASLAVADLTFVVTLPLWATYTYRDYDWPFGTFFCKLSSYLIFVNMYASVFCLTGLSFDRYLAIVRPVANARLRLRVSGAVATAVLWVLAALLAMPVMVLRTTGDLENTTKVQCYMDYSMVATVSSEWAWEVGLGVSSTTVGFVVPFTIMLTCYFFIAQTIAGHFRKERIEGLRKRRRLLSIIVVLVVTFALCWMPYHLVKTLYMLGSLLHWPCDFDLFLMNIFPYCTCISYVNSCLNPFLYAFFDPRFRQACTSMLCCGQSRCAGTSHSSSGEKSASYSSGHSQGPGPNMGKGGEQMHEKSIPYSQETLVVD
FXN GAA850 act: FXN promoter activators, primary screen, cell-based, luciferase luminescence, HEK293 lucGAA850; HEK293 lucGAA850 FXN promoter luciferase reporter, 24 h; percent of 10 µM SAHA response; activation, % at 6 µM; hit rate 0.56% among 360,000; AID 540364, 2011;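 active means activation above the average of all compounds screened plus 3 SD, cutoff fixed separately per campaign, cut at about 7.5% in these data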;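 further: 0% = DMSO wells and 100% = 10 µM SAHA wells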
APJ ag: agonists of human apelin receptor APJ, primary screen, CHO-K1 cells, PathHunter beta-arrestin, luminescence; P35414; 0% DMSO wells, 100% apelin; activation, % at 20 µM; hit rate 0.11% among 330,000;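 active means activation more than six SD over the plate average, tested at 20 µM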;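 further: 0% = DMSO alone and 100% = apelin-13 at 10 nM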
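Assay system – PathHunter CHO-K1 APJ (AGTRL-1) beta-arrestin reporter cells · Compound – one dose, 20 µM compound, 1% DMSO · Timing – compound 90 min 25 °C, reagent 1 h · Measured by – luminescence from split beta-galactosidase complementation, Galacton Star/Emerald II substrate · Measure – beta-arrestin recruitment to APJ as agonist activity, luminescent signal · Benchmarks – DMSO vs Apelin-13 10 nM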
EBI2 antag conf: EBI2 antagonist hit retest, beta-arrestin, confirmation, cell-based, single concentration, luminescence, 7a,25-OHC stimulation | shares compounds with EBI2 block | 7a,25-OHC antagonism | hit rate 29% among 2,400 | inhibition, % at 5 µM;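 active means inhibition of at least 50%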
EBI2 ag: EBI2 agonist activity of antagonist hits, confirmation, counter-screen for EBI2 antagonist project, cell-based, single concentration, agonist mode, luminescence | shares compounds with EBI2 block | EBI2-expressing cells, 60 min; 0% vehicle, 100% 7α,25-dihydroxycholesterol control | activation, % at 5 µM | 2,400 tested, under 10 active;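 active means activation of at least 50%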
bGal cs: E. coli beta-galactosidase enzyme inhibition, confirmation, counter-screen for EBI2 antagonist project, biochemical, luminescence, single concentration | shares compounds with EBI2 block | purified beta-galactosidase, luminescent Galacton Star, 15 min | inhibition, % at 5 µM | hit rate 1% among 2,400 | AID 652176, 2013;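 active means replicate-average signal at least 3 plate SD below neutral wells, shown as high inhibition, flagging enzyme-inhibiting false positives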;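 further: 0% = DMSO wells with enzyme and 100% = wells lacking enzyme; higher means stronger loss of beta-gal luminescence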
Numbers without * were called inactive; nt = no result given; ! = not confirmed by another sample. Hits are enriched below; roughly 2% of the tested compounds scored in any of these assays.

SMILES	CCR6 antag	CXCR6 inh	EBI2 block	APJ antag	FXN GAA850 act	APJ ag	EBI2 antag conf	EBI2 ag	bGal cs
CC(C)(C)NS(=O)(=O)c1ccc2[nH]c3c(c2c1)CCCCC3	-4	-13	63*	-4	1	0	67*	1	5
Clc1ccc(-c2nnc(CCc3ccccc3)o2)c(Cl)c1	21	-1	55*	-11	2	-7	41	1	1
Cn1cnc2nc[nH]c2c1=O	-2	-5	3	nt	-2	nt	nt	nt	nt
O=C(c1cc(-c2ccc(Cl)cc2)n[nH]1)N1CCN(C(=O)c2ccco2)CC1	-5	-7	42*	-6	-2	-3	29	2	9
c1ccc(CNc2nc(NCC3CC3)nc3cc(-c4ccccc4)sc23)cc1	nt	6	63*	nt	-2	nt	48	-1	-8
COc1ccc([C@H]2CC(=O)C=C(c3ccc4ncccc4c3)C2)cc1OC	16	1	47*	6	2	-3	24	1	3
Cc1ccc(Nc2nc(N)nc(N)c2N=O)cc1Cl	nt	19	6	nt	nt	nt	nt	nt	nt
CCOC(=O)C1CCN(C(=O)c2cc3cc(C)ccc3[nH]2)CC1	10	-2	85*	12	3	-2	67*	-1	-6
COc1ccc(-n2nnc3c(SCC(=O)N4CCCc5ccccc54)ncnc32)cc1	11	-1	42*	-3	0	-3	4	1	6
O=Cc1c(NCc2ccccc2F)c2ccccc2[nH]c1=O	1	-3	-17	11	1	1	nt	nt	nt
COCC(C)n1c(-c2ccc3c(c2)NC(=O)CO3)csc1=Nc1ccc(OC(F)F)cc1 (centres undefined)	62*!	26	58*	7	-6	-4	58*!	0	1
O=C(Nc1ccc2c(c1)OCCO2)C1c2ccccc2OCC(=O)N1Cc1cccnc1 (centres undefined)	nt	2	-4	nt	nt	nt	nt	nt	nt
CC1(C(=O)NS(=O)(=O)c2ccccc2OC(F)(F)F)CCN1C(=O)c1ccco1 (centres undefined)	nt	-2	2	nt	2	nt	nt	nt	nt
CCOC(=O)N1CCN(C(=O)c2cc3c(s2)-c2c(C)cccc2OC3)CC1	12	-4	91*	16	2	-2	87*	1	-6
Cc1ccccc1CS(=O)(=O)Cc1ccc(C(=O)NCCc2ccccc2)o1	17	11	37*	4	-2	-3	28	0	2
Nc1[nH]c(C(=O)c2ccccc2)c(-c2ccncc2)c1C(=O)NC1CC1	nt	-3	4	nt	nt	nt	nt	nt	nt
COc1ccc(-c2[nH]ncc2CN2CCN(C(=O)c3ccco3)CC2)cc1F	9	-3	2	7	4	-2	nt	nt	nt
O=C(c1ccc2ccccc2c1)N1CCN(c2ccc(C(F)(F)F)cn2)CC1	14	-20	85*	6	0	-4	71*	2	10
CC(C)(C)CC(C)(C)c1ccc(O)c(Cc2ccc(Cl)cc2Cl)c1	43	-5	75*	nt	2	nt	42	-2	-15
CCCCSc1nc2ccc(Nc3nc(N4CCOCC4)nc(N4CCOCC4)n3)cc2s1	8	7	46*	1	0	0	24	-1	-6
CCOC(=O)c1c(NC(=O)C2=C(C)NC(=S)NC2c2ccc(F)cc2)sc(C)c1C (centres undefined)	11	-2	82*	17	5	-2	53*	1	-3
O=S1(=O)CC(N2CCC(Cc3ccccc3)CC2)CN1CCc1ccccc1 (centres undefined)	nt	-4	21	nt	nt	nt	nt	nt	nt
CC(=O)Nc1ccc(S(=O)(=O)Nc2cccc3cccnc23)cc1	32	-4	-7	8	0	-4	nt	nt	nt
O=C(/C=C/c1ccc(Cl)cc1)N1CCOCC1	15	3	50*	8	3	-5	30	-1	-10
C(=C\c1ccccc1)/CN1CCN(C(c2ccccc2)c2nnnn2Cc2ccccc2)CC1 (centres undefined)	nt	5	47*	nt	nt	nt	37	-1	-18
SMILES	CCR6 antag	CXCR6 inh	EBI2 block	APJ antag	FXN GAA850 act	APJ ag	EBI2 antag conf	EBI2 ag	bGal cs
Cc1cccc(C)c1-n1nnnc1C(c1cccc2ccccc12)N1CCN(C/C=C/c2ccccc2)CC1 (centres undefined)	nt	9	36	nt	nt	nt	nt	nt	nt
O=C(NN=Cc1cc([N+](=O)[O-])ccc1O)c1cccc2ccccc12	49	15	9	nt	-7	nt	nt	nt	nt
CCOC(=O)C1(Cc2ccc(OC)cc2)CCN(C(=O)c2cc3ccccc3[nH]2)CC1	14	3	67*	-6	5	-3	35	-1	-3
C[C@H]1CN([C@@H](C)CO)C(=O)c2cc(Br)cnc2O[C@H]1CN(C)C(=O)C1CCC1	nt	0	-4	nt	-2	nt	nt	nt	nt
CC(C)Oc1cc(C(=O)N2CCC(N3CCCCC3)CC2)ccc1Nc1nnc(Cl)c(Nc2ccccc2S(C)(=O)=O)n1	35	nt	nt	nt	nt	nt	nt	nt	nt
CCCCc1ccc(NC(=O)CSc2nc(=O)n(CCN(C)C)c3c2CCC3)cc1	13	12	3	10	3	-3	nt	nt	nt
CCOc1ccc(NC(=O)N2CCC(NC(=O)C(Cc3ccccc3OC)NC(C)=O)CC2)cc1 (centres undefined)	15	7	-6	-36	2	1	nt	nt	nt
O=C(CCN1C(=O)/C(=C/c2ccccc2Cl)SC1=S)NNC(=O)c1cccnc1	-1	3	4	-3	-2	5	nt	nt	nt
Cc1ccc2nc(NC(=O)C3CCN(C(=O)c4ccc(F)cc4)CC3)sc2c1	-8	-10	11	-1	2	11	nt	nt	nt
COc1ccc(-n2nnnc2C(c2ccccc2)N2CCN(C/C=C/c3ccccc3)CC2)cc1 (centres undefined)	nt	9	53*	nt	nt	nt	41	1	-1
COc1ccc(NC(=O)C2(C)CCN2Cc2ccc(OC(F)(F)F)cc2)cc1OC (centres undefined)	nt	-8	2	nt	1	nt	nt	nt	nt

Bioassay records from PubChem BioAssay.
